Activity calls are given as the source filed them. The rule behind the calls is not given here.
Key:
Rattus norvegicus [1] = experiment: Antipyretic activity against brewer's yeast-induced hyperthermia in albino Wistar rat assessed as change in rectal temperature at 300 mg/kg, po after 1 hr (reference value: 33.78 +/- 0.18 degC); type: functional
Rattus norvegicus [2] = experiment: Antipyretic activity against brewer's yeast-induced hyperthermia in albino Wistar rat assessed as change in rectal temperature at 300 mg/kg, po after 3 hrs (reference value: 32.80 +/- 0.09 degC); type: functional
Rattus norvegicus [3] = experiment: Antipyretic activity against brewer's yeast-induced hyperthermia in albino Wistar rat assessed as change in rectal temperature at 300 mg/kg, po after 6 hrs (reference value: 33.44 +/- 0.18 degC); type: functional
Rattus norvegicus [4] = experiment: Antipyretic activity against brewer's yeast-induced hyperthermia in albino Wistar rat assessed as change in rectal temperature at 300 mg/kg, po after 5 hrs (reference value: 34.36 +/- 0.14 degC); type: functional
Rattus norvegicus [5] = experiment: Acute toxicity in albino Wistar rat assessed as ulceration at up to 3 g/kg, po after 24 hrs; type: organism-based; details: in vivo, 3000 mg/kg
In short: (§1)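 Albino rats of either sex, groups of six, dosed from 100 up to 3000 mg kg^-1 body weight. Watched continuously for 8 h for signs such as altered motor activity, ataxia, tremors, convulsions, sedation and lacrimation. Killed at 24 h; stomach, intestine and liver inspected under magnifying lenses for ulcer-haemorrhagic spots.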

Rattus norvegicus [6] = experiment: Antipyretic activity against brewer's yeast-induced hyperthermia in albino Wistar rat assessed as change in rectal temperature at 100 mg/kg, po after 3 hrs (reference value: 32.80 +/- 0.09 degC); type: functional
Rattus norvegicus [7] = experiment: Antipyretic activity against brewer's yeast-induced hyperthermia in albino Wistar rat assessed as change in rectal temperature at 100 mg/kg, po after 1 hr (reference value: 33.78 +/- 0.18 degC); type: functional
Rattus norvegicus [8] = experiment: Acute toxicity in albino Wistar rat assessed as convulsion at up to 3 g/kg, po after 24 hrs; type: organism-based; details: in vivo, 3000 mg/kg; in short: as §1
Rattus norvegicus [9] = experiment: Acute toxicity in albino Wistar rat assessed as intestine ulcerhaemorrhagic spots at up to 3 g/kg, po after 24 hrs; type: organism-based; details: in vivo, 3000 mg/kg; in short: as §1
Rattus norvegicus [10] = experiment: Acute toxicity in albino Wistar rat assessed as mortality at up to 3 g/kg, po after 24 hrs; type: organism-based; details: in vivo, 3000 mg/kg; in short: as §1
Rattus norvegicus [11] = experiment: Acute toxicity in albino Wistar rat assessed as sedation at up to 3 g/kg, po after 24 hrs; type: organism-based; details: in vivo, 3000 mg/kg; in short: as §1
Rattus norvegicus [12] = experiment: Analgesic activity in albino Wistar rat assessed as reaction time required for tail flicking at 25 mg/kg, po after 30 mins by tail-flick method (reference value: 3.97 +/- 0.287 sec); type: functional
Rattus norvegicus [13] = experiment: Antipyretic activity against brewer's yeast-induced hyperthermia in albino Wistar rat assessed as change in rectal temperature at 100 mg/kg, po after 5 hrs (reference value: 34.36 +/- 0.14 degC); type: functional
Rattus norvegicus [14] = experiment: Analgesic activity in albino Wistar rat assessed as reaction time required for tail flicking at 25 mg/kg, po after 90 mins by tail-flick method (reference value: 3.87 +/- 0.355 sec); type: functional
Rattus norvegicus [15] = experiment: Analgesic activity in albino Wistar rat assessed as reaction time required for tail flicking at 25 mg/kg, po after 60 mins by tail-flick method (reference value: 4 +/- 0.360 sec); type: functional
Rattus norvegicus [16] = experiment: Antipyretic activity against brewer's yeast-induced hyperthermia in albino Wistar rat assessed as change in rectal temperature at 100 mg/kg, po after 6 hrs (reference value: 33.44 +/- 0.18 degC); type: functional
Rattus norvegicus [17] = experiment: Acute toxicity in albino Wistar rat assessed as tremors at up to 3 g/kg, po after 24 hrs; type: organism-based; details: in vivo, 3000 mg/kg; in short: as §1
Nucleic Acid = experiment: Induction of Escherichia coli DNA cleavage at 25 mg after 24 hrs by agarose gel electrophoresis method; type: nucleic-acid assay
In short: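 E. coli grown in nutrient broth 24 h at 37 °C. Genomic DNA isolated by SDS lysis, phenol (55 °C, 10 min), chloroform:isoamyl alcohol extraction and ethanol precipitation, dissolved in TAE. Compounds at 1 mg/ml in DMF added to DNA, incubated 2 h at 37 °C. Run on agarose gel at 50 V about 30 min, stained with ethidium bromide, bands compared with DNA marker.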

Rattus norvegicus [18] = experiment: Acute toxicity in albino Wistar rat assessed as stomach ulcerhaemorrhagic spots at up to 3 g/kg, po after 24 hrs; type: organism-based; details: in vivo, 3000 mg/kg; in short: as §1
Rattus norvegicus [19] = experiment: Acute toxicity in albino Wistar rat assessed as haemorrhagic spots at up to 3 g/kg, po after 24 hrs; type: organism-based; details: in vivo, 3000 mg/kg; in short: as §1

Structure (SMILES) | T (Rattus norvegicus [1]) [°C] | T (Rattus norvegicus [2]) [°C] | T (Rattus norvegicus [3]) [°C] | T (Rattus norvegicus [4]) [°C] | Activity (Rattus norvegicus [5]) | T (Rattus norvegicus [6]) [°C] | T (Rattus norvegicus [7]) [°C] | Activity (Rattus norvegicus [8]) | Activity (Rattus norvegicus [9]) | Activity (Rattus norvegicus [10]) | Activity (Rattus norvegicus [11]) | Time (Rattus norvegicus [12]) [s] | T (Rattus norvegicus [13]) [°C] | Time (Rattus norvegicus [14]) [s] | Time (Rattus norvegicus [15]) [s] | T (Rattus norvegicus [16]) [°C] | Activity (Rattus norvegicus [17]) | Activity (Nucleic Acid) | Activity (Rattus norvegicus [18]) | Activity (Rattus norvegicus [19])
CC(=O)Oc1ccccc1C(=O)O [ASPIRIN] | 32.82 | 32 | 32.38 | 32.3 |  |  |  |  |  |  |  |  |  |  |  |  |  |  |  | 
O=c1cc(COc2ccc(-c3cc(-c4ccccc4)nc(S)n3)cc2)c2ccc3ccccc3c2o1 |  |  |  |  | Non-toxic | 32 | 33.01 | Non-toxic | Non-toxic | Non-toxic | Non-toxic | 4.52 | 33.09 | 6.25 | 5.25 | 32.5 | Non-toxic | Active | Non-toxic | Non-toxic

Reference: ChEMBL document CHEMBL1165909, “Analgesic, anti-pyretic and DNA cleavage studies of novel pyrimidine derivatives of coumarin moiety” (Eur J Med Chem, 2010)
